ChEMBL document CHEMBL4392826, “Prototyping kinase inhibitor-cytotoxin anticancer mutual prodrugs activated by tumour hypoxia: A chemical proof of concept study” (Bioorg Med Chem Lett, 2019)

Columns and labels:
SW-620 [1] = assay: Cytotoxicity against human SW620 cells incubated for 4 hrs under aerobic condition followed by compound washout and measured after 5 days by SRB assay; assay type: cell-based
Outline: (§1)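 Antiproliferative IC50 in MDA-MB-468 triple-negative breast or SW620 colon cancer cells, exposed under aerobic or anoxic conditions; mean ± std dev, n = 3.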

MDA-MB-468 [2] = assay: Cytotoxicity against human MDA-MB-468 cells incubated for 4 hrs under aerobic condition followed by compound washout and measured after 5 days by SRB assay; assay type: cell-based; outline: as §1
SW-620 [3] = assay: Cytotoxicity against human SW620 cells incubated for 4 hrs under hypoxic condition followed by compound washout and measured after 5 days by SRB assay; assay type: functional, cell-based; outline: as §1
MDA-MB-468 [4] = assay: Cytotoxicity against human MDA-MB-468 cells incubated for 4 hrs under hypoxic condition followed by compound washout and measured after 5 days by SRB assay; assay type: functional, cell-based; outline: as §1
MDA-MB-468 [5] = assay: Selectivity ratio of IC50 for human MDA-MB-468 cells under aerobic condition to IC50 for human MDA-MB-468 cells under hypoxic condition
Outline: (§2)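 Hypoxic cytotoxicity ratio: aerobic IC50 divided by anoxic IC50 in the same cell line (MDA-MB-468 or SW620).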

SW-620 [6] = assay: Selectivity ratio of IC50 for human SW620 cells under aerobic condition to IC50 for human SW620 cells under hypoxic condition; outline: as §2
[7] = Electrochemical behavior of the compound assessed as one-elctron reduction potential at 50 uM in pH 7 deaerated phosphate buffered by pulse radiolysis
[8] = Ratio of test compound IC50 to floxuridine IC50 for human MDA-MB-468 cells incubated for 4 hrs under aerobic condition followed by compound washout and measured after 5 days by SRB assay; assay type: ADME, cell-based; conditions: read-out: Ratio IC50
Outline: (§3)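 Deactivation ratio: aerobic antiproliferative IC50 of the prodrug divided by aerobic IC50 of the parent cytotoxin control (floxuridine). IC50 values were means ± std dev, n = 3, determined in MDA-MB-468 triple-negative breast or SW620 colon cancer cells.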

[9] = Ratio of test compound IC50 to floxuridine IC50 for human SW620 cells incubated for 4 hrs under aerobic condition followed by compound washout and measured after 5 days by SRB assay; assay type: ADME, cell-based, SW-620; conditions: read-out: Ratio IC50; outline: as §3
[10] = Ratio of test compound IC50 to melphalan IC50 for human SW620 cells incubated for 4 hrs under aerobic condition followed by compound washout and measured after 5 days by SRB assay; assay type: ADME, cell-based, SW-620; conditions: read-out: Ratio IC50
Outline: (§4)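 Deactivation ratio: aerobic IC50 of the prodrug divided by the aerobic IC50 of the parent control cytotoxin, in the same cell line (MDA-MB-468 or SW620).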

[11] = Aqueous solubility of the compound; assay type: physicochemical; conditions: buffer
[12] = Ratio of test compound IC50 to melphalan IC50 for human MDA-MB-468 cells incubated for 4 hrs under aerobic condition followed by compound washout and measured after 5 days by SRB assay; assay type: ADME, cell-based; conditions: read-out: Ratio IC50; outline: as §4
[13] = Electrochemical behavior of the compound assessed as one-elctron reduction potential at 0.42 uM in tert-butanol by pulse radiolysis

Compound	IC50 (SW-620 [1]) [µM]	IC50 (MDA-MB-468 [2]) [µM]	IC50 (SW-620 [3]) [µM]	IC50 (MDA-MB-468 [4]) [µM]	Ratio IC50 (MDA-MB-468 [5])	Ratio IC50 (SW-620 [6])	Activity [7] [mV]	selectivity ratio at 4 h [8]	selectivity ratio at 4 h [9]	selectivity ratio at 4 h [10]	solubility [11]	selectivity ratio at 4 h [12]	Activity [13] [mV]
O=c1[nH]c(=O)n([C@H]2C[C@H](O)[C@@H](CO)O2)cc1F [FLOXURIDINE]	0.96	27.4	1.48	45.5	<1	<1							
Cc1cc(C)c(/C=C(\C(=O)OC[C@H]2O[C@@H](n3cc(F)c(=O)[nH]c3=O)C[C@@H]2O)c2ccccc2[N+](=O)[O-])[nH]1	18.7	83.9	14	248	<1	1.3	-509	3.1	19.4				
Cn1c(COP(=O)(NCCBr)NCCBr)cnc1[N+](=O)[O-] [EVOFOSFAMIDE]	20.6	4.4	0.052	0.0062	710	396							
Cc1cc(C)c(/C=C(\C(=O)Nc2ccc(N(CCCl)CCCl)cc2)c2ccccc2[N+](=O)[O-])[nH]1	11.5	8.31	12.7	7.38	1.1	<1				6.3	Insoluble	8.3	
Cc1cc(C)c(/C=C(\C(=O)Nc2ccc(N(CCO)CCO)cc2)c2ccccc2[N+](=O)[O-])[nH]1													-550
N[C@@H](Cc1ccc(N(CCCl)CCCl)cc1)C(=O)O [MELPHALAN]	1.81	1	1.22	0.81	1.2	1.5							
Nc1n[n+]([O-])c2ccccc2[n+]1[O-] [TIRAPAZAMINE]	91	105	1.2	1.3	81	76							
